This is an account of results in ChEMBL document CHEMBL2203269, “Target-Activated Prodrugs (TAPs) for the Autoregulated Inhibition of MMP12” (ACS Med Chem Lett, 2012).

Substrate in this data set: CC(C)C[C@H](NC(=O)CN(C(=O)[C@H](CC(C)C)NC(=O)[C@@H]1CCCN1C(=O)OCc1ccccc1)S(=O)(=O)c1ccc(-c2ccccc2)cc1)C(=O)N[C@@H](CCC(=O)O)C(=O)N[C@@H](CCC(=O)O)C(=O)N[C@@H](C)C(N)=O
The data set is described as follows: Ratio of Kcat to Km for human MMP-12. The method, boiled down: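 Recombinant human MMP12 was incubated with the peptidic prodrug substrate. Cleavage at the N terminus of the P1 leucine was monitored by HPLC, and kcat/Km was determined from the HPLC data.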

B1: Macrophage metalloelastase (Homo sapiens), P39900 (protein)
chain: MKFLLILLLQATASGALPLNSSTSLEKNNVLFGERYLEKFYGLEINKLPVTKMKYSGNLMKEKIQEMQHFLGLKVTGQLDTSTLEMMHAPRCGVPDVHHFREMPGGPVWRKHYITYRINNYTPDMNREDVDYAIRKAFQVWSNVTPLKFSKINTGMADILVVFARGAHGDFHAFDGKGGILAHAFGPGSGIGGDAHFDEDEFWTTHSGGTNLFLTAVHEIGHSLGLGHSSDPKAVMFPTYKYVDINTFRLSADDIRGIQSLYGDPKENQRLPNPDNSEPALCDPNLSFDAVTTVGNKIFFFKDRFFWLKVSERPKTSVNLISSLWPTLPSGIEAAYEIEARNQVFLFKDDKYWLISNLRPEPNYPKSIHSFGFPNFVKKIDAAVFNPRFYRTYFFVDNQYWRYDERRQMMDPGYPKLITKNFQGIGPKIDAVFYSKNKYYYFFQGSNQFEYDFLLQRITKTLKSNSWFGC
For B1, the kcat/Km worked out at 3.7 ×10³ /M.s.
